Data: ChEMBL document CHEMBL3862037 (J Med Chem, 2016)

Assays:
[1] = species on record: Rattus norvegicus; test: Selectivity index, ratio of Ki for SERT in Sprague-Dawley rat brain stem membranes to Ki for DAT in Sprague-Dawley rat brain membranes; type: cell membranes
[2] = target: Sodium-dependent dopamine transporter (Rattus norvegicus, UniProt P23977); test: Displacement of [3H]WIN35,428 from DAT in Sprague-Dawley rat brain membranes incubated for 120 mins by radioligand binding assay; type: cell membranes, Membrane
Sequence of Sodium-dependent dopamine transporter (P23977 whole entry): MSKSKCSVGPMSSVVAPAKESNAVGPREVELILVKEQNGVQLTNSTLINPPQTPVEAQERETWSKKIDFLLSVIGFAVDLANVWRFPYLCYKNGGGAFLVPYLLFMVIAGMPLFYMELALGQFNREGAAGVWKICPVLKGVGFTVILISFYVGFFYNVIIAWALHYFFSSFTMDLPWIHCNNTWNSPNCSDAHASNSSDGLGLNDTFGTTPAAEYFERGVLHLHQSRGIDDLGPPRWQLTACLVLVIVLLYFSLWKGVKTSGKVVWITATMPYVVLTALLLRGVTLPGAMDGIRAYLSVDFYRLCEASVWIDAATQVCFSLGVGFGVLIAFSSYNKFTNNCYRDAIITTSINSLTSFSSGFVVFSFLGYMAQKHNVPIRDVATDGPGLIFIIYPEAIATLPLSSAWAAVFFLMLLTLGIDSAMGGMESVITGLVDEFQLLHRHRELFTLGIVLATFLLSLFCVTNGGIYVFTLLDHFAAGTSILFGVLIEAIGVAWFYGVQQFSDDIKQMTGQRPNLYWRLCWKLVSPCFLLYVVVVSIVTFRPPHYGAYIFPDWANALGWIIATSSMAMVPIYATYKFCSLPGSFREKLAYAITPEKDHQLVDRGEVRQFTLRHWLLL

[3] = target: Sodium-dependent serotonin transporter (Rattus norvegicus, UniProt P31652); test: Displacement of [3H]citalopram from SERT in Sprague-Dawley rat brain stem membranes incubated for 60 mins by radioligand binding assay; type: tissue-based
Sequence of Sodium-dependent serotonin transporter (P31652 whole entry): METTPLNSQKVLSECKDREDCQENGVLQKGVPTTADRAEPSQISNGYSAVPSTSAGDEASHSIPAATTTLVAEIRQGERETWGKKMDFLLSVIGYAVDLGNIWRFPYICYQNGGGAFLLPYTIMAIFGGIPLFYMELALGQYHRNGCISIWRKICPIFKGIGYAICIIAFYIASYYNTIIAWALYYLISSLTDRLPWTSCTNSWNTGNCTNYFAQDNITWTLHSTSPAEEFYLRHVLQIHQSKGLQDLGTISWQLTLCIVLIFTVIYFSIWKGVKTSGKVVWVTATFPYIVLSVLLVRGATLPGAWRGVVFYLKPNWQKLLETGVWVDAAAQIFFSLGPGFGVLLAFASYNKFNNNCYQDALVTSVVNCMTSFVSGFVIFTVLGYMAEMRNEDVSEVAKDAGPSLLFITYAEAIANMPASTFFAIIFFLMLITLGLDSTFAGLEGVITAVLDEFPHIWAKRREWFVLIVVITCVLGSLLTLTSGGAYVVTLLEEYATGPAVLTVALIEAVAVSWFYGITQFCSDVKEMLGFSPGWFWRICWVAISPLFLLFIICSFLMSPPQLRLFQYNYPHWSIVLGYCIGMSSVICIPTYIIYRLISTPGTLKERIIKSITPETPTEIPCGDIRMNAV

[4] = Displacement of [3H]nisoxetine from NET in Sprague-Dawley rat frontal cortex membranes incubated for 180 mins by radioligand binding assay; set-up: species or system Membrane
[5] = species on record: Rattus norvegicus; test: Selectivity index, ratio of Ki for NET in Sprague-Dawley rat frontal cortex membranes to Ki for DAT in Sprague-Dawley rat brain membranes; type: cell membranes
[6] = Stability in mouse liver microsomes assessed as compound degradation at 10 uM in presence of NADPH regenerating system measured < 30 mins mins by LC/MS/MS method; type: ADME; details: 0.5 h
In short: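 Mouse liver microsomes (0.5 mg/mL) in 100 mM potassium phosphate pH 7.4 with NADPH regenerating system. Compound at 10 µM final; testosterone as positive control. Parent compound loss followed over time by LC/MS/MS on a C18 column with formic acid/acetonitrile gradient.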

[7] = target: Sigma non-opioid intracellular receptor 1 (Cavia porcellus, UniProt Q60492); test: Displacement of [3H](+)-pentazocine from sigma1 receptor in whole-guinea pig brain minus cerebellum homogenates incubated for 120 mins by radioligand binding assay
Sequence of Sigma non-opioid intracellular receptor 1 (Q60492 whole entry): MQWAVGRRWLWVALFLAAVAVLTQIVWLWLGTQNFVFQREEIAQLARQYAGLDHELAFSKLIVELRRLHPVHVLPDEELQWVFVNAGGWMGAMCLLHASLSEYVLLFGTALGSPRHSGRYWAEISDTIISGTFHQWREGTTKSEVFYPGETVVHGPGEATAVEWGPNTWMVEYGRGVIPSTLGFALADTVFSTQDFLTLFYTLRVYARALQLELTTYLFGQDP
In short: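 Guinea pig whole-brain (minus cerebellum) membranes, 8.0 mg OWW per tube, in 50 mM Tris-HCl pH 8.0 with 3 nM [3H](+)-pentazocine. Incubated 120 min at room temperature. Nonspecific binding defined by haloperidol. Stopped by GF/B filtration and scintillation counting. IC50 from nonlinear regression, converted to Ki. At least three independent experiments, each in triplicate.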

[8] = target: T1, D(4) dopamine receptor (Homo sapiens, UniProt P21917); test: Displacement of [3H]N-methylspiperone from human D4R expressed in HEK293 cell membranes incubated for 1 hr by radioligand binding assay
T1 sequence (P21917 whole entry): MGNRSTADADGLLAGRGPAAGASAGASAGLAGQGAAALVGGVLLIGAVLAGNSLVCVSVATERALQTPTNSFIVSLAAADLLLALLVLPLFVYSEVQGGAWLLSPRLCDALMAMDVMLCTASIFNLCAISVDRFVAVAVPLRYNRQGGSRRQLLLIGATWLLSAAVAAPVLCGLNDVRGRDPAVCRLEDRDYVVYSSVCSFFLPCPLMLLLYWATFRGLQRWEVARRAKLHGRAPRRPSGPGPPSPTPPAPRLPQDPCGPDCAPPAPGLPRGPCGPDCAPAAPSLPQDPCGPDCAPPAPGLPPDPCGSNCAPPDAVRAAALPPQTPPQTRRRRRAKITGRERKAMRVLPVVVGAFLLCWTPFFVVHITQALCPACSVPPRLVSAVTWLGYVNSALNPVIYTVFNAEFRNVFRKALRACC
In short: (§1)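 Membranes from HEK293 cells stably expressing human D2R (20 µg protein) or D4R (30 µg protein). Buffer: EBSS with 0.2 mM sodium metabisulfite and 0.4 nM [3H]N-methylspiperone. Test compound at 11 half-log dilutions (100 µM–100 pM or 10 µM–10 pM) in 30% DMSO vehicle. Incubated 1 h at room temperature; nonspecific binding with 10 µM butaclamol.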

[9] = Induction of locomotor activity in C57BL/6J mouse assessed as increase in traveled distance every 10 mins at 10 mg/kg, ip; type: organism-based; details: in vivo
[10] = Induction of locomotor activity in C57BL/6J mouse assessed as increase in traveled distance every 10 mins at 10 to 30 mg/kg, ip; type: organism-based; details: in vivo
[11] = target: D(2) dopamine receptor (Homo sapiens, UniProt P14416); test: Displacement of [3H]N-methylspiperone from human D2R expressed in HEK293 cell membranes incubated for 1 hr by radioligand binding assay; in short: as §1
Sequence of D(2) dopamine receptor (P14416 whole entry): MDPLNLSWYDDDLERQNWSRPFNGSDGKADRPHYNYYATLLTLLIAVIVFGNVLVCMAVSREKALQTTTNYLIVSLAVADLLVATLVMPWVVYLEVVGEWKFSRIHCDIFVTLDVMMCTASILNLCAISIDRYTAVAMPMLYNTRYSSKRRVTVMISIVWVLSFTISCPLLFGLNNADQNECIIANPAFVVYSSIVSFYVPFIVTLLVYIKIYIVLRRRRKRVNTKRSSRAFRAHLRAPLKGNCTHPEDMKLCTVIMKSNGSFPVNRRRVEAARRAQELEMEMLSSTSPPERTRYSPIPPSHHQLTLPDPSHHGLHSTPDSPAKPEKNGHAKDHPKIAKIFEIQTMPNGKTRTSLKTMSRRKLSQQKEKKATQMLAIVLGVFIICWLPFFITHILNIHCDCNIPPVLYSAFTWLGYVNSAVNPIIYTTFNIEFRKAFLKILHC

[12] = target: D(3) dopamine receptor (Homo sapiens, UniProt P35462); test: Displacement of [3H]N-methylspiperone from human D3R expressed in HEK293 cell membranes incubated for 1 hr by radioligand binding assay
Sequence of D(3) dopamine receptor (P35462 whole entry): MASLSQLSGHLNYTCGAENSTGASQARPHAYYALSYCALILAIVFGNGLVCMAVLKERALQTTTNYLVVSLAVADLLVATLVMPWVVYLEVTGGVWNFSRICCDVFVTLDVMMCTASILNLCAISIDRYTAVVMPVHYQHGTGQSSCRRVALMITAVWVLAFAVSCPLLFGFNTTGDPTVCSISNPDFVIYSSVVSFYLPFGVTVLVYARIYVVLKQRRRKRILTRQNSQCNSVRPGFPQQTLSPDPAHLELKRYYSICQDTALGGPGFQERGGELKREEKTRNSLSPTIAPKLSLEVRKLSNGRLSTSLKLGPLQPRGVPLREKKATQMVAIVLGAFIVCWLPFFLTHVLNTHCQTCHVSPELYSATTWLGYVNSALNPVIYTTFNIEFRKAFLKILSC

Compound	Ratio Ki [1]	Ki [2] [µM]	Ki [3] [µM]	Ki [4] [µM]	Ratio Ki [5]	Stability [6]	Ki [7] [µM]	Ki [8] [µM]	Activity [9]	Activity [10]	Ki [11] [µM]	Ki [12] [µM]
Fc1ccc(C(SCCN2CCN(Cc3ccccc3)CC2)c2ccc(F)cc2)cc1	> 100	0.0074	0.949	8.24	> 100							
O=C(C[S+]([O-])C(c1ccc(F)cc1)c1ccc(F)cc1)N1CCN(Cc2ccc(F)cc2)CC1 (configuration not stated)	> 100	0.0743	23.6		> 100	Unstable						
NC(=O)C[S@@+]([O-])C(c1ccccc1)c1ccccc1 [ARMODAFINIL]							> 100	> 100	Toxic	Dose-dependent effect	> 100	39
CC(O)CN1CCN(CC[S+]([O-])C(c2ccccc2)c2ccccc2)CC1 (configuration not stated)	> 100				> 100							
Fc1ccc(C(SCCN2CCN(Cc3ccc(C(F)(F)F)cc3)CC2)c2ccc(F)cc2)cc1	> 100	0.0266	2.02	15.4	> 100							
CCCCN1C2CCC1CC(OC(c1ccc(F)cc1)c1ccc(F)cc1)C2 (configuration not stated)		0.0105		1.67			0.0024	0.583			0.0681	0.0344
CC(O)CN1CCN(CC[S+]([O-])C(c2cccc(Cl)c2)c2cccc(Cl)c2)CC1 (configuration not stated)	> 100	0.403	58.9	> 50	> 100							
CC(O)CN1CCN(C(=O)C[S+]([O-])C(c2ccc(F)cc2)c2ccc(F)cc2)CC1 (configuration not stated)	> 100	0.752	32.8		> 100							
[O-][S+](CCN1CCN(Cc2ccc(C(F)(F)F)cc2)CC1)C(c1ccc(F)cc1)c1ccc(F)cc1 (configuration not stated)	> 100	0.0394	6.8	> 50	> 100	Unstable						
Fc1ccc(C(SCCNCCCc2ccccc2)c2ccc(F)cc2)cc1							0.159	0.0281	Non-Toxic		0.228	0.0659
CCc1cc(Cl)c(OC)c(C(=O)NC[C@@H]2CCCN2CC)c1O [ETICLOPRIDE]								0.0704			0.00026	
CC(O)CN1CCN(C(=O)CSC(c2cccc(Cl)c2)c2cccc(Cl)c2)CC1 (configuration not stated)	> 100	0.915		> 50	> 100							
CCCN1CCN(C(=O)CSC(c2ccc(F)cc2)c2ccc(F)cc2)CC1	> 100	0.277	5.97		> 100							
OC(Cc1ccccc1)CN1CCN(CCSC(c2ccc(F)cc2)c2ccc(F)cc2)CC1 (configuration not stated)	> 100				> 100							
CC(O)CN1CCN(C(=O)C[S+]([O-])C(c2cccc(Cl)c2)c2cccc(Cl)c2)CC1 (configuration not stated)	> 100	1.38		> 50	> 100							
[O-][S+](CCN1CCN(Cc2ccccc2)CC1)C(c1ccc(F)cc1)c1ccc(F)cc1 (configuration not stated)	> 100	0.0272	11.2	45.7	> 100							
O=C(CSC(c1ccc(F)cc1)c1ccc(F)cc1)N1CCN(Cc2ccc(Cl)cc2)CC1	> 100	0.0587	2.2		> 100							

Compound	Ratio Ki [1]	Ki [2] [µM]	Ki [3] [µM]	Ki [4] [µM]	Ratio Ki [5]	Stability [6]	Ki [7] [µM]	Ki [8] [µM]	Activity [9]	Activity [10]	Ki [11] [µM]	Ki [12] [µM]
O=C(C[S+]([O-])C(c1ccc(F)cc1)c1ccc(F)cc1)N1CCN(Cc2ccc(Cl)cc2)CC1 (configuration not stated)	> 100	0.0563	9.46	63.5	> 100							
[O-][S+](CCN1CCN(Cc2ccc(Cl)cc2)CC1)C(c1ccc(F)cc1)c1ccc(F)cc1 (configuration not stated)	> 100	0.00762	4.94	> 50	> 100	Unstable						
CC(O)CN1CCN(C(=O)CSC(c2ccc(F)cc2)c2ccc(F)cc2)CC1 (configuration not stated)	> 100	0.214	11.4		> 100	Unstable						
Fc1ccc(C(SCCN2CCN(Cc3ccc(Cl)cc3)CC2)c2ccc(F)cc2)cc1	> 100	0.0193	0.905	7.41	> 100							
CC(O)CN1CCN(CCSC(c2cccc(Cl)c2)c2cccc(Cl)c2)CC1 (configuration not stated)	> 100	0.143	10.8	31.3	> 100							
CCCN1CCN(C(=O)C[S+]([O-])C(c2ccc(F)cc2)c2ccc(F)cc2)CC1 (configuration not stated)	> 100	0.279	14.5		> 100							
[O-][S+](CCN1CCN(Cc2ccc(F)cc2)CC1)C(c1ccc(F)cc1)c1ccc(F)cc1 (configuration not stated)	> 100	0.00967	8.52	> 50	> 100	Unstable						
Fc1ccc(CN2CCN(CCSC(c3ccc(F)cc3)c3ccc(F)cc3)CC2)cc1	> 100	0.00498	0.463	6.85	> 100							
CC(O)CN1CCN(CCSC(c2ccccc2)c2ccccc2)CC1 (configuration not stated)	> 100				> 100							
[O-][S+](CCN1CCN(CC(O)Cc2ccccc2)CC1)C(c1ccccc1)c1ccccc1 (configuration not stated)	> 100				> 100	Unstable						
c1ccc(CCCN2CCN(CCSC(c3ccccc3)c3ccccc3)CC2)cc1	> 100				> 100							
[O-][S+](CCN1CCN(CCCc2ccccc2)CC1)C(c1ccccc1)c1ccccc1 (configuration not stated)	> 100		7.36		> 100							
O=C(CSC(c1ccc(F)cc1)c1ccc(F)cc1)N1CCN(CCCc2ccccc2)CC1	> 100	0.0286	3.17	20.2	> 100							
O=C(C[S+]([O-])C(c1ccc(F)cc1)c1ccc(F)cc1)N1CCN(CCCc2ccccc2)CC1 (configuration not stated)	> 100	0.0376	1.32	12	> 100	Unstable						
O=C(CSC(c1ccc(F)cc1)c1ccc(F)cc1)N1CCN(Cc2ccc(F)cc2)CC1	> 100	0.0537	6.21		> 100							
Fc1ccc(C(SCCN2CCN(CCCc3ccccc3)CC2)c2ccc(F)cc2)cc1	> 100				> 100							
